Calls of active or inactive are those of the source. No cut-off for these calls is given here.
Key:
Homo sapiens [1] = species: Homo sapiens; assay: Selectivity ratio of IC50 for JAK2 (unknown origin) to IC50 for full length recombinant human His-tagged BTK expressed in baculovirus
[2] = molecular target: T1, Tyrosine-protein kinase BTK (Homo sapiens, UniProt Q06187); assay: Inhibition of BTK in human Ramos-B cells assessed as suppression of BCR/anti-IgM-stimulated Ca2+ flux after 1 hr incubation in dark by FLIPR1 assay
T1 sequence (Q06187 whole entry): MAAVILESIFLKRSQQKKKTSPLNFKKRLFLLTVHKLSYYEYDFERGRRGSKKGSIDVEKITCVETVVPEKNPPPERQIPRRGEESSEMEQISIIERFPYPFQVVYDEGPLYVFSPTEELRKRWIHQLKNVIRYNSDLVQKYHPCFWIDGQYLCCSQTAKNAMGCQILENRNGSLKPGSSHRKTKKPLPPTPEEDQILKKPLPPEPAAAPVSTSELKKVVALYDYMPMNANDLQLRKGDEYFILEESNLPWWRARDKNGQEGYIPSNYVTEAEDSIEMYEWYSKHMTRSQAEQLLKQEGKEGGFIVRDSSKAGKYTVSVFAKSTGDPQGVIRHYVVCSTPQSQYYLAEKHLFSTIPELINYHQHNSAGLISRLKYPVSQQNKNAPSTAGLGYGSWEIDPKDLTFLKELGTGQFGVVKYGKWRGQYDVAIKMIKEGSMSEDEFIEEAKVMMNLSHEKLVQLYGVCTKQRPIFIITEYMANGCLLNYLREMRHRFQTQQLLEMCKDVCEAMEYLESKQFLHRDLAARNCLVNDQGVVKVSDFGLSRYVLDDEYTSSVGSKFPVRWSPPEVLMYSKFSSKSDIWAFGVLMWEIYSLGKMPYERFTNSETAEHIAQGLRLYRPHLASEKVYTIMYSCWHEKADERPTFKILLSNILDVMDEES

[3] = molecular target: T1, Tyrosine-protein kinase BTK
[4] = AUC in mouse at 10 mg/kg; assay type: ADME, organism-based; conditions: in vivo
[5] = Drug metabolism in mouse assessed as metabolite 13c formation at 10 mg/kg, iv or po; assay type: ADME, organism-based; conditions: in vivo
[6] = Cmax in mouse at 10 mg/kg, iv or po; assay type: ADME, organism-based; conditions: in vivo
[7] = Clearance in mouse at 10 mg/kg, iv or po; assay type: ADME, organism-based; conditions: in vivo
[8] = molecular target: T1, Tyrosine-protein kinase BTK; assay: Inhibition of BTK in human whole blood assessed as suppression of BCR/anti-IgM/IgG-stimulated CD69 surface expression after 18 hrs with agitation by FITC-staining based FACS analysis; assay type: tissue-based
[9] = Drug level in cynomolgus monkey plasma treated with 4-(3-(S)-(8-Fluoro-1-methyl-2,4-dioxo-1,2-dihydroquinazolin-3(4H)-yl)-2-methylphenyl)7-(2-hydroxypropan-2-yl)-9H-carbazole-1-carboxamide after 4 hrs by HPLC analysis; assay type: ADME, Macaca fascicularis
In short: (§1)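 Atropisomer distribution was followed in plasma from multiple species incubated at 37 °C over 4 h.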

[10] = Cmax in mouse at 5 mg/kg; assay type: ADME, organism-based; design: dose 5 mg/kg; conditions: in vivo
[11] = Drug metabolism in dog plasma assessed as compound-6 formation after 4 hrs by HPLC analysis; assay type: ADME, cell-free, Canis lupus familiaris; in short: as §1
[12] = Protein binding in human serum; assay type: ADME; conditions: read-out: PPB (converted)
[13] = Drug metabolism in rat plasma assessed as compound-6 formation after 4 hrs by HPLC analysis; assay type: ADME, cell-free; in short: as §1
[14] = Stability of the compound in methanol at 37 degC assessed as kinetic half life; assay type: physicochemical
[15] = Drug level in human plasma treated with 4-(3-(S)-(8-Fluoro-1-methyl-2,4-dioxo-1,2-dihydroquinazolin-3(4H)-yl)-2-methylphenyl)7-(2-hydroxypropan-2-yl)-9H-carbazole-1-carboxamide after 4 hrs by HPLC analysis; assay type: ADME; in short: as §1
[16] = Drug metabolism in mouse plasma assessed as compound-6 formation after 4 hrs by HPLC analysis; assay type: ADME, cell-free; in short: as §1
[17] = Stability of the compound in methanol at 37 degC after 3 days; assay type: physicochemical; conditions: 72 h
[18] = Drug level in rat plasma treated with 4-(3-(S)-(8-Fluoro-1-methyl-2,4-dioxo-1,2-dihydroquinazolin-3(4H)-yl)-2-methylphenyl)7-(2-hydroxypropan-2-yl)-9H-carbazole-1-carboxamide after 1 hr by HPLC analysis; assay type: ADME; in short: as §1
[19] = AUC in mouse at 5 mg/kg; assay type: ADME, organism-based; conditions: in vivo
[20] = Drug level in dog treated with 3-Chloro-4-(R)-(3-(S)-(8-fluoro-1-methyl-2,4-dioxo-1,2-dihydroquinazolin-3(4H)-yl)-2-methylphenyl)-7-(2-hydroxypropan-2-yl)-9H-carbazole-1-carboxamide assessed as compound formation; assay type: ADME, Canis lupus familiaris; conditions: in vivo
[21] = Drug level in rat treated with 3-Chloro-4-(R)-(3-(S)-(8-fluoro-1-methyl-2,4-dioxo-1,2-dihydroquinazolin-3(4H)-yl)-2-methylphenyl)-7-(2-hydroxypropan-2-yl)-9H-carbazole-1-carboxamide assessed as compound formation; assay type: ADME; conditions: in vivo
[22] = Drug level in mouse treated with 3-Chloro-4-(R)-(3-(S)-(8-fluoro-1-methyl-2,4-dioxo-1,2-dihydroquinazolin-3(4H)-yl)-2-methylphenyl)-7-(2-hydroxypropan-2-yl)-9H-carbazole-1-carboxamide assessed as compound formation; assay type: ADME; conditions: in vivo
[23] = Stability of the compound in methanol at 37 degC after 5 days; assay type: physicochemical; conditions: 120 h
[24] = Stability in plasma (unknown origin) at 37 degC after 5 days; assay type: ADME, cell-free; conditions: 120 h
Mus musculus [25] = assay: Anti-autoimmune activity in lupus prone NZB/WF1 mouse model assessed as protection against inflammatory infiltration at 10 mg/kg, po administered qd for 16 weeks; assay type: functional, organism-based
Mus musculus [26] = assay: Anti-autoimmune activity in lupus prone NZB/WF1 mouse model assessed as reduction in immune complex deposits at 10 mg/kg, po administered qd for 16 weeks; assay type: functional, organism-based
Mus musculus [27] = assay: Anti-autoimmune activity in lupus prone NZB/WF1 mouse model assessed as protection against glomerular nephritis at 10 mg/kg, po administered qd for 16 weeks; assay type: functional, organism-based
Mus musculus [28] = assay: Anti-autoimmune activity in lupus prone NZB/WF1 mouse model assessed as protection against tubulo-interstitial nephritis at 10 mg/kg, po administered qd for 16 weeks; assay type: functional, organism-based
Homo sapiens [29] = species: Homo sapiens; assay: Inhibition of Na+ channel (unknown origin) at 10 uM at 1 Hz by patch clamp assay
Mus musculus [30] = assay: Anti-autoimmune activity in lupus prone NZB/WF1 mouse model assessed as reduction in immune complex deposits at 30 mg/kg, po administered qd for 16 weeks; assay type: functional, organism-based
In short: (§2)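 Female NZB/WF1 mice, 24 weeks old, were randomized (n = 12 per group) after baseline body weight, proteinuria and serum dsDNA titers were measured. They were dosed by oral gavage once daily for 16 weeks in 80:20 PEG400/water vehicle, with prednisolone 10 mg/kg as the comparator arm. Health was monitored routinely, and weight, proteinuria and anti-dsDNA titers were measured every 3 weeks.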

Mus musculus [31] = assay: Anti-autoimmune activity in lupus prone NZB/WF1 mouse model assessed as protection against glomerular nephritis at 30 mg/kg, po administered qd for 16 weeks; assay type: functional, organism-based; in short: as §2
Mus musculus [32] = assay: Anti-autoimmune activity in lupus prone NZB/WF1 mouse model assessed as protection against tubulo-interstitial nephritis at 30 mg/kg, po administered qd for 16 weeks; assay type: functional, organism-based; in short: as §2
Mus musculus [33] = assay: Anti-autoimmune activity in lupus prone NZB/WF1 mouse model assessed as protection against inflammatory infiltration at 30 mg/kg, po administered qd for 16 weeks; assay type: functional, organism-based; in short: as §2
Mus musculus [34] = assay: Antiathritis activity in anticollagen antibody-induced arthritis BALB/c mouse model assessed as reduction in LPS-induced inflammation in right hind paws at 5 and 20 mg/kg, po qd followed by LPS addition on day 3 measured after 11 days relative to control; assay type: functional, organism-based
Mus musculus [35] = assay: Antiathritis activity in anticollagen antibody-induced arthritis BALB/c mouse model assessed as reduction in LPS-induced bone resorption in right hind paws at 5 and 20 mg/kg, po qd followed by LPS addition on day 3 measured after 11 days relative to control; assay type: functional, organism-based
Mus musculus [36] = assay: Anti-autoimmune activity in lupus prone NZB/WF1 mouse model assessed as protection from disease-related death at 30 mg/kg, po administered qd for 16 weeks; assay type: functional, organism-based; in short: as §2
Homo sapiens [37] = species: Homo sapiens; assay: Inhibition of Na+ channel (unknown origin) at 10 uM at 4 Hz by patch clamp assay
Homo sapiens [38] = species: Homo sapiens; assay: Inhibition of Ca2+ channel (unknown origin) at 10 uM by patch clamp assay
Mus musculus [39] = assay: Anti-autoimmune activity in lupus prone NZB/WF1 mouse model assessed as inhibition of increase in severe proteinuria at 30 mg/kg, po administered qd for 16 weeks; assay type: functional, organism-based; in short: as §2

Structure (SMILES) | Ratio IC50 (Homo sapiens [1]) | IC50 [2] | IC50 [3] | AUC [4] | Cmax [6] | IC50 [8] | other results
Cc1c(-c2ccc(C(N)=O)c3[nH]c4c(c23)CC[C@@H](C(C)(C)O)C4)cccc1-n1c(=O)c2cccc(F)c2n(C)c1=O | 180 | 0.19 µM | 0.011 µM |  |  |  | 
Cc1c(-c2c(F)cc(C(N)=O)c3[nH]c4cc(C(C)(C)O)ccc4c23)cccc1-n1c(=O)c2cccc(F)c2n(C)c1=O |  |  |  | 28 µM·h | 5.5 µM |  | Drug metabolism [5]: Metabolite_Detected
Cc1c(-c2c(Cl)cc(C(N)=O)c3[nH]c4c(c23)CC[C@H](C(C)(C)O)C4)cccc1-n1c(=O)c2cccc(F)c2n(C)c1=O |  |  |  | 25 µM·h | 4.5 µM |  | CL [7]: 15%
Cc1c(-c2c(C#N)cc(C(N)=O)c3[nH]c4cc(C(C)(C)O)ccc4c23)cccc1-n1c(=O)c2cccc(F)c2n(C)c1=O | 7100 | 0.006 µM |  | 0.31 µM·h | 0.12 µM | 0.12 µM | 
Cc1c(-c2ccc(C(N)=O)c3[nH]c4cc(C(C)(C)O)ccc4c23)cccc1-n1c(=O)c2cccc(F)c2n(C)c1=O |  |  |  |  |  |  | Drug uptake [9]: Active; Cmax [10]: 2.2 µM; Drug metabolism [11]: Metabolite_Notdetected; fraction unbound [12]: < 0.01; Drug metabolism [13]: Metabolite_Notdetected; half-life [14]: 1.15 h; Drug uptake [15]: Active; Drug metabolism [16]: Metabolite_Notdetected; Stability [17]: Stable; Drug uptake [18]: Active; AUC [19]: 25 µM·h
Cc1c(-c2ccc(C(N)=O)c3[nH]c4cc(C(C)(C)O)ccc4c23)cccc1-n1cnc2ccccc2c1=O |  |  |  | 80 µM·h |  |  | 
Cc1cc(C(N)=O)c2[nH]c3cc(C(C)(C)O)ccc3c2c1-c1cccc(-n2c(=O)c3cccc(F)c3n(C)c2=O)c1C |  | 0.017 µM | 0.00065 µM | 48 µM·h | 6.3 µM | 0.24 µM | 
Cc1c(-c2c(Cl)cc(C(N)=O)c3[nH]c4cc(C(C)(C)O)ccc4c23)cccc1-n1c(=O)[nH]c2c(F)cccc2c1=O |  |  | 0.0016 µM |  |  |  | Drug metabolism [20]: Metabolite_Detected; Drug metabolism [21]: Metabolite_Detected; Drug metabolism [22]: Metabolite_Detected
Cc1c(-c2c(Cl)cc(C(N)=O)c3[nH]c4cc(C(C)(C)O)ccc4c23)cccc1-n1c(=O)c2cccc(F)c2n(C)c1=O |  |  |  | 41 µM·h | 4.7 µM |  | Stability [23]: Stable; Stability [24]: Stable
Cc1c(-c2ccc(C(N)=O)c3[nH]c4cc(C(C)(C)O)ccc4c23)cccc1-n1c(=O)c2ccccc2n(C)c1=O |  |  | 0.0026 µM |  |  | 0.46 µM | Stability [17]: Stable
Cc1c(-c2c(F)cc(C(N)=O)c3[nH]c4c(c23)CC[C@@H](C(C)(C)O)C4)cccc1-n1c(=O)c2cccc(F)c2n(C)c1=O | 910 | 0.036 µM |  |  |  | 0.15 µM | 
Cc1c(-c2ccc(C(N)=O)c3[nH]c4c(c23)CC[C@H](C(C)(C)O)C4)cccc1-n1c(=O)c2cccc(F)c2n(C)c1=O | 740 | 0.063 µM | 0.0027 µM | 16 µM·h | 3.6 µM | 0.38 µM | 
C[C@]12C=CC(=O)C=C1CC[C@@H]1[C@@H]2[C@@H](O)C[C@@]2(C)[C@H]1CC[C@]2(O)C(=O)CO |  |  |  |  |  |  | Activity (Mus musculus [25]): Active; Activity (Mus musculus [26]): Active; Activity (Mus musculus [27]): Active; Activity (Mus musculus [28]): Active
Cc1c(-c2c(F)cc(C(N)=O)c3[nH]c4c(c23)CC[C@H](C(C)(C)O)C4)cccc1-n1c(=O)c2cccc(F)c2n(C)c1=O (atropisomer R) | > 10000 |  |  |  |  |  | inhibition (Homo sapiens [29]): 10%; Activity (Mus musculus [30]): Active; Activity (Mus musculus [31]): Active; Activity (Mus musculus [32]): Active; Activity (Mus musculus [33]): Active; Activity (Mus musculus [34]): Active; Activity (Mus musculus [35]): Active; Activity (Mus musculus [36]): Active; inhibition (Homo sapiens [37]): 13%; inhibition (Homo sapiens [38]): 40%; inhibition (Mus musculus [39]): Active
Cc1c(-c2c(F)cc(C(N)=O)c3[nH]c4c(c23)CC[C@H](C(C)(C)O)C4)cccc1-n1c(=O)c2cccc(F)c2n(C)c1=O [BMS-986142] |  | 0.75 µM | 0.025 µM |  |  |  | 

— ChEMBL document CHEMBL3856250, “Discovery of 6-Fluoro-5-(R)-(3-(S)-(8-fluoro-1-methyl-2,4-dioxo-1,2-dihydroquinazolin-3(4H)-yl)-2-methylphenyl)-2-(S)-(2-hydroxypropan-2-yl)-2,3,4,9-tetrahydro-1H-carbazole-8-carboxamide (BMS-986142): A Reversible Inhibitor of Bruton's Tyrosine Kinase (BTK) Conformationally Constrained by Two …” (J Med Chem, 2016)
